Measurements as given in ChEMBL document CHEMBL4513216, “Probing the Open Global Health Chemical Diversity Library for Multistage-Active Starting Points for Next-Generation Antimalarials” (ACS Infect Dis, 2020).

Test: Toxicity liver stage against HepG2, at 10uM
Type: cell-based
Design: test concentration 10 uM, cell line HepG2-A16-CD81EGFP
Conditions: human, HepG2-A16-CD81EGFP cells; read-out: INHIBITION
Outline: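 Uninfected HepG2-A16-CD81EGFP cells, 3 × 10^3 per well, 1536-well, plated on prespotted compound at 10 μM final, parasite-free screening media added to match infected plates; puromycin 10 μM positive, DMSO 0.5% negative; run in parallel with 48 h PbLuc assay at 37 °C, 5% CO2; viability by CellTiter-Glo luminescence, normalized to controls.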
In the case of `Cc1nc(C)n(CC2CN(Cc3nc4ccccc4s3)CCO2)n1` (stereo not given), the cytotoxicity at 10 µM is reported as 44.4%.
For `CCCn1cc(C(=O)NCc2nnc(-c3ccc(C)nc3)o2)c(C)n1`, the cytotoxicity at 10 µM was -0.277%.
Work on `CN1CCN(CC2CC2)C(=O)c2cnc(N3CC[C@@H](O)C3)nc21` yielded a cytotoxicity at 10 µM of 2.19%.
Compound `Cc1cnn(CC(=O)Nc2cc(-n3nnnc3C3CC3)ccc2F)c1` has a cytotoxicity at 10 µM of -5.46%.
`Cc1cccnc1C(Cc1ccsc1)NC(=O)Cn1cccnc1=O` (stereo not given) showed a cytotoxicity at 10 µM of 3.08%.
Work on `Cc1noc(C2CCCN(CC(=O)N3CCNC(=O)C3)C2)n1` (stereo not given) yielded a cytotoxicity at 10 µM of -13%.
Work on `CC(c1ccc(Br)cc1)N1CCCN(C(N)=O)CC1` (stereo not given) yielded a cytotoxicity at 10 µM of 2.1%.
Work on `Cc1cc2ccccc2n1CCC(=O)N1CCCCC1CCO` (stereo not given) yielded a cytotoxicity at 10 µM of 10.4%.
For `Cc1cccc2[nH]c(-c3cn(C4CCNCC4)nn3)nc12`, the cytotoxicity at 10 µM was -6.47%.
Work on `Cn1nccc1C(=O)N1CCCN(CCCc2ccccc2)CC1` yielded a cytotoxicity at 10 µM of -2.45%.
In the case of `CC1CN(C(=O)c2cc[nH]c(=O)c2)c2ccccc21` (stereo not given), the cytotoxicity at 10 µM is reported as 1.5%.
Compound `CN(C(=O)CNc1ccc(C#N)cc1)C1CCN(c2ccccn2)CC1` has a cytotoxicity at 10 µM of 18.7%.
For `Cn1cnnc1C1CCCN(c2nc3ccccc3o2)C1` (stereo not given), the cytotoxicity at 10 µM was -17.4%.
In the case of `CC(=O)N1CCN(c2cc(-n3cnc(C)c3C)nc(C)n2)CC1`, the cytotoxicity at 10 µM is reported as 0.727%.
Work on `c1cnc(N2CCCC3(CCN(CC4CC4)C3)C2)nc1` (stereo not given) yielded a cytotoxicity at 10 µM of -76.9%.
`CCc1[nH]c2ccc(CNC(=O)Cc3c(C)nc(N)nc3C)cc2c1C` showed a cytotoxicity at 10 µM of 2.02%.
Work on `Cc1cc(C)c2c(c1)C(NC(=O)CSCC(N)=O)CCO2` (stereo not given) yielded a cytotoxicity at 10 µM of -6.94%.
With `Cc1cnn(CCNCc2ccc(OCc3noc(C)n3)cc2)c1` the cytotoxicity at 10 µM was 1.33%.
`Cc1cc(-c2cnc(NC3CC3)nc2-c2ccco2)on1` gave a cytotoxicity at 10 µM of -23.2%.
`COc1ccc(OC2CCN(C(=O)CCc3n[nH]c(N)n3)CC2)cc1` showed a cytotoxicity at 10 µM of 1.43%.
For `COc1cccc2cc(CNCc3ccnc(N(C)C)c3)oc12`, the cytotoxicity at 10 µM was -6.87%.
In the case of `COCCCN(Cc1ccncc1)c1ncc(C#N)cc1Cl`, the cytotoxicity at 10 µM is reported as 4.98%.
`Cc1cc(-c2ccc(=O)n(C3CCN(C(=O)C4CC4)CC3)n2)c(C)o1` gave a cytotoxicity at 10 µM of 4.79%.
Work on `CC(C)(C)OC(=O)NC(C)(C)c1noc(CSc2nncs2)n1` yielded a cytotoxicity at 10 µM of 16.6%.
`O=C(c1cccnc1N1CCOCC1)N1CCCC1Cn1cccn1` (stereo not given) showed a cytotoxicity at 10 µM of -2.53%.
`O=C(c1ccc(Cl)cc1)N1CCn2c(nn(-c3ccncc3)c2=O)C1` gave a cytotoxicity at 10 µM of 27.5%.
Compound `Cc1noc(CCCNC(=O)CNC(=O)c2cc3ccccc3[nH]2)n1` has a cytotoxicity at 10 µM of 4.81%.
For `Cc1cccc2c1OCCCC2NCc1nnc2n1CCCCC2` (stereo not given), the cytotoxicity at 10 µM was -0.699%.
Work on `COCC1CCCN(C(=O)c2ccc(NC(=O)CC(C)C)c(C)c2)C1` (stereo not given) yielded a cytotoxicity at 10 µM of -5.76%.
`Cc1nc(C(C)C)sc1C(=O)NCCSc1nccn1C` showed a cytotoxicity at 10 µM of -1.7%.
Compound `Cc1ccn2cc(C(=O)N3CCCC(Cn4cc(CO)nn4)C3)nc2c1` (stereo not given) has a cytotoxicity at 10 µM of 2.41%.
`c1cncc(CN2CC[C@H]3O[C@@H](COCC4CC4)CC[C@H]32)c1` showed a cytotoxicity at 10 µM of 2.19%.
With `O=C(NC1CCS(=O)(=O)C1)N1CCN(c2cnccn2)CC1` (stereo not given) the cytotoxicity at 10 µM was -0.685%.
In the case of `CN(C)CCN1CCO[C@@H]2CCN(C(=O)c3cccn3C)CC[C@H]21`, the cytotoxicity at 10 µM is reported as 7.17%.
`CCOc1ccc(NC(=O)c2scnc2CC)cc1CO` showed a cytotoxicity at 10 µM of -9.48%.
`CCOC(=O)c1ccc(CNC(=O)c2ccc(Cl)cn2)o1` gave a cytotoxicity at 10 µM of 6.72%.
With `CNC(=O)CN(C)CC1(c2ccc(Br)cc2)CC1` the cytotoxicity at 10 µM was 3.89%.
`CC(C)(C)OCC1CN(Cc2cccs2)S(=O)(=O)c2cnccc2O1` (stereo not given) showed a cytotoxicity at 10 µM of 2.89%.
`Cc1ncccc1-c1cc2cccnc2n1CCCNC(=O)C(C)(C)C` showed a cytotoxicity at 10 µM of 12.8%.
`c1ccc(-n2cc(CN3CCCCC3Cn3cncn3)nn2)cc1` (stereo not given) showed a cytotoxicity at 10 µM of -14.2%.
In the case of `Cc1nn(-c2ncnc3[nH]cnc23)c2c1C(C(C)(C)C)CC(=O)N2` (stereo not given), the cytotoxicity at 10 µM is reported as 5.08%.
`CC1CN(C)c2ccccc2CN1C(=O)c1ccc[nH]1` (stereo not given) gave a cytotoxicity at 10 µM of -28.4%.
Compound `CCNc1ncc(C(=O)N2CCC(c3ccccc3C(=O)O)C2)cn1` (stereo not given) has a cytotoxicity at 10 µM of -6.41%.
`Cc1nc[nH]c1CN1CCCC(CNC(=O)c2ccc(N)nc2)C1` (stereo not given) showed a cytotoxicity at 10 µM of 1.56%.
Work on `Cc1c(NC(=O)CN(C)S(C)(=O)=O)cccc1OC1CCCC1` yielded a cytotoxicity at 10 µM of -0.302%.
